According to ChEMBL document CHEMBL1142852, “A series of 5-(5,6)-dihydrouracil substituted 8-hydroxy-[1,6]naphthyridine-7-carboxylic acid 4-fluorobenzylamide inhibitors of HIV-1 integrase and viral replication in cells” (Bioorg Med Chem Lett, 2005):
Blank lines part the entries; values can stand above or below the compound they belong to.

What was measured:
[1] = target: Human immunodeficiency virus type 1 integrase (Human immunodeficiency virus 1, UniProt Q7ZJM1); assay: Inhibition of strand transfer for HIV-1 integrase
Sequence of Human immunodeficiency virus type 1 integrase (Q7ZJM1 whole entry): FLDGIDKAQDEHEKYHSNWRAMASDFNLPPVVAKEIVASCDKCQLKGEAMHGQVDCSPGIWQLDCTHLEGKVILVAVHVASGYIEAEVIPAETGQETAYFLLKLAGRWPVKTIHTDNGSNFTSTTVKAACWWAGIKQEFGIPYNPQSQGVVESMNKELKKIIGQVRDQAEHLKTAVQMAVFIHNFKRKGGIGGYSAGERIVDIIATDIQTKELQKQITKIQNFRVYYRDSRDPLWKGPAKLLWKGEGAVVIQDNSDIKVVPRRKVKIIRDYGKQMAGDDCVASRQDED

[2] = Human plasma albumin binding in pH 7.4 at RT; assay type: ADME, cell-free
How it was run: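 Binding to human plasma protein, mainly albumin, was measured by analytical HPLC with UV detection. The assay ran in pH 7.4 buffer at room temperature, and the result was reported as percent protein bound.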

[3] = test system: Human immunodeficiency virus; assay: Antiviral activity in presence of 10% FBS against HIV-1 replication in cells; assay type: functional, Human immunodeficiency virus 1; conditions: read-out: CIC95
[4] = test system: Human immunodeficiency virus; assay: Antiviral activity in presence of 50% NHS against HIV-1 replication in cells; assay type: functional, Human immunodeficiency virus 1; conditions: read-out: CIC95

SMILES: O=C(NCc1ccc(F)cc1)c1ncc2cccnc2c1O
IC50 [1]: 0.0328 µM
Activity [2]: 99.2%
IC95 ([3]; Human immunodeficiency virus 1): 1.25 µM
IC95 ([4]; Human immunodeficiency virus 1): 5 µM

SMILES: CN1C(=O)CC(c2nc(C(=O)NCc3ccc(F)cc3)c(O)c3ncccc23)N(C)C1=O (racemic)
IC50 [1]: 0.0087 µM
Activity [2]: 94.3%
IC95 [3]: 0.0186 µM
IC95 [4]: 0.0607 µM

SMILES: O=C1CC(c2nc(C(=O)NCc3ccc(F)cc3)c(O)c3ncccc23)NC(=O)N1 (racemic)
IC50 [1]: 0.01 µM
Activity [2]: 92.1%
IC95 [3]: 0.0537 µM
IC95 [4]: 0.0557 µM

IC50 [1]: 0.0128 µM
SMILES: CN1C(=O)CC(c2nc(C(=O)NCc3ccc(F)cc3)c(O)c3ncccc23)NC1=O (racemic)
IC95 ([3]; Human immunodeficiency virus 1): 0.0313 µM
IC95 ([4]; Human immunodeficiency virus 1): 0.0625 µM

IC50 [1]: 0.0125 µM
SMILES: CN1C(=O)NC(=O)CC1c1nc(C(=O)NCc2ccc(F)cc2)c(O)c2ncccc12 (racemic)
IC95 ([3]; Human immunodeficiency virus 1): 0.0156 µM
IC95 ([4]; Human immunodeficiency virus 1): 0.0156 µM

SMILES: CN1C(=O)CC(c2nc(C(=O)NCc3ccc(F)cc3)c(O)c3ncccc23)N(C)C1=O (single isomer, unassigned; (+))
IC50 [1]: 0.0113 µM
Activity [2]: 96%
IC95 [3]: 0.0417 µM
IC95 [4]: 0.1667 µM

SMILES: O=C1CC(c2nc(C(=O)NCc3ccc(F)cc3)c(O)c3ncccc23)NC(=O)N1 (single isomer, unassigned; (+))
IC50 [1]: 0.011 µM
IC95 [3]: 0.0938 µM
IC95 [4]: 0.0938 µM

SMILES: CN1C(=O)CC(c2nc(C(=O)NCc3ccc(F)cc3)c(O)c3ncccc23)N(C)C1=O (single isomer, unassigned; (-))
IC50 [1]: 0.035 µM
Activity [2]: 95%
IC95 [3]: 0.0201 µM
IC95 [4]: 0.0402 µM

SMILES: O=C1CC(c2nc(C(=O)NCc3ccc(F)cc3)c(O)c3ncccc23)NC(=O)N1 (single isomer, unassigned; (-))
IC50 [1]: 0.0133 µM
IC95 [3]: 0.125 µM
IC95 [4]: 0.125 µM

SMILES: CN1C(=O)CC(c2nc(C(=O)NCc3ccc(F)cc3)c(O)c3ncccc23)N(C)C1=O (stereo in doubt; 14)
IC50 [1]: 0.0275 µM
Activity [2]: 97.8%
IC95 [3]: 0.25 µM
IC95 [4]: 1 µM
